Reference: ChEMBL document CHEMBL4513216, “Probing the Open Global Health Chemical Diversity Library for Multistage-Active Starting Points for Next-Generation Antimalarials” (ACS Infect Dis, 2020)

Assay: Toxicity liver stage against HepG2, at 10uM
Assay type: cell-based
Set-up: test concentration 10 uM, cell line HepG2-A16-CD81EGFP
Conditions: human, HepG2-A16-CD81EGFP cells; read-out: INHIBITION
Summary of the method: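 Uninfected HepG2-A16-CD81EGFP cells, 3 × 10^3 per well, 1536-well, plated on prespotted compound at 10 μM final, parasite-free screening media added to match infected plates; puromycin 10 μM positive, DMSO 0.5% negative; run in parallel with 48 h PbLuc assay at 37 °C, 5% CO2; viability by CellTiter-Glo luminescence, normalized to controls.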

SMILES	cytotoxicity at 10 µM
O=C(CN1CCN(C(=O)c2ccccc2)CC1)Nc1ccc(Br)cn1	14.1%
CCN1Cc2cc(F)ccc2N(CC(O)C(F)(F)F)CCC1=O (configuration not stated)	-3.4%
COc1c[nH]c(C(=O)N2CCN(c3ccccc3)CC2)cc1=O	0.0868%
CCOCC(=O)NCC(Cc1cccc(F)c1)n1cccc1 (configuration not stated)	-6.22%
Cn1c(C(F)(F)F)nn(CCNC(=O)Nc2ccccc2F)c1=O	-2.59%
CN(c1ncc(C(=O)Nc2ccccc2)c(N)n1)C1CCCCC1	-6.21%
NC(=O)C1CCN(c2nc3nccc(-c4cccnc4)c3c(=O)[nH]2)CC1	12.1%
Cc1ccc2c(ccn2CC(=O)NC[C@@H]2CCCN3CCCC[C@H]23)c1	0.097%
CCn1nc(C)c2c1cnn2CCNS(=O)(=O)Cc1ccccc1	9.6%
COCCNc1ncc(-c2cc(C)no2)c(-c2ccco2)n1	13.4%
COc1ccc(CC2CN(Cc3cncn3C)CCO2)cc1 (configuration not stated)	0.328%
O=C(O)COc1ccccc1CN1CCCC1c1cnccn1 (configuration not stated)	22%
O=C(CC1CCCCC1)N1CCC(c2ncc3c(n2)CCNC3)CC1	-8.21%
Cn1cc(CN2CC[C@H](O)[C@@H](n3ccc(=O)[nH]c3=O)CC2)cn1	20.4%
O=C(C1CC1)N1CCCC(c2nc(O)cc(-c3ccncc3)n2)C1 (configuration not stated)	31.2%
Cc1noc2nc(C3CCN(Cc4ccccn4)CC3)cc(C(F)F)c12	-13%
COCCn1cnc2c(F)cc(Br)cc2c1=O	-0.62%
CNS(=O)(=O)CCCN1CCN(C(C#N)c2ccccc2)CC1 (configuration not stated)	7.7%
COC(=O)CC1CCCCN1CC(=O)Nc1cc(F)ccc1F (configuration not stated)	6.55%
CC(c1ccccc1)N(C)C(=O)CN1CCN(c2cnccn2)CC1 (configuration not stated)	3.96%
COc1cc2c(cc1CNC(=O)Cc1cc(C)on1)OC(C)C2 (configuration not stated)	5.38%

SMILES	cytotoxicity at 10 µM
Cc1nc(C)n(CC2CCCCN2CCCN2CCCC2=O)n1 (configuration not stated)	-2.35%
COCc1nc(C(=O)N2CCN(c3nccc(OC)n3)CC2)cs1	-7.68%
CC(C)C(=O)N1CCN(Cc2csc(-c3ccccn3)n2)CC1	-5.71%
Cc1nc(C)n(CC2CCCN(Cc3nc(-c4ccco4)no3)C2)n1 (configuration not stated)	-11.5%
CCN(C(=O)Cc1ccc(NC(=O)NC2CC2)cc1)c1ccccc1	7.84%
CN(CCS(C)(=O)=O)C1CCCN(Cc2noc(C3CC3)n2)C1 (configuration not stated)	14.6%
CC(NCc1ccccn1)c1cc2c(cc1Br)OCCO2 (configuration not stated)	2.65%
CN(Cc1ccsc1)C(=O)Nc1ccc(=O)n(C)c1	6.26%
Cc1nn(C(C)C)c(C)c1S(=O)(=O)Nc1ccc(C(=O)O)cc1	15.2%
O=C(NCCCF)Nc1ccc2nc(N3CCOCC3)oc2c1	2.77%
CC(C)(C)c1nc(CC(=O)NC2CCN(C3CC3)C2)cs1 (configuration not stated)	-9.25%
CCC(Nc1nnnn1-c1ccccc1)C(=O)NC1CCSCC1 (configuration not stated)	-16%
CCc1nn(C)c2[nH]nc(NC(=O)c3cccnc3OCC(C)C)c12	3.94%
COc1ccc(C2CCCCCN2Cc2nnc(C)o2)cc1 (configuration not stated)	-7.12%
Cc1nc(C)c(CC(=O)N2CCC(Oc3ccccc3)CC2)c(=O)[nH]1	1.98%
CCS(=O)(=O)CC(=O)NC(C)c1ccc(F)cc1F (configuration not stated)	1.73%
CN(Cc1cccs1)C(=O)CN(C)C1CCc2ccccc21 (configuration not stated)	10.1%
CCSc1cncc(N2CCC(C(=O)Nc3ccccn3)CC2)n1	26.3%
Cc1csc(CN2C[C@@H]3CN(CC4CCOCC4)CCO[C@@H]3C2)n1	-109%
Cc1cccc(COC[C@@]23CCC[C@@H]2CN(C(=O)Cc2ccco2)C3)n1	-109%
O=C(c1c2c(N3CCCC3)ncnc2n2ccccc12)N1CCCC1	-70.7%

SMILES	cytotoxicity at 10 µM
CC1c2ncc(COCC3CCOCC3)n2CCN1C(=O)c1ccco1 (configuration not stated)	-0.882%
CCN1CCCC(C)(C(=O)NCc2nccn2Cc2ccccc2)C1 (configuration not stated)	4.69%
O=C(c1cnc(C2CC2)nc1)N1CCC(N2CCC(O)CC2)CC1	2.33%
Cc1nn(C)cc1-c1ccnc(N2CCSCC2)n1	3.47%
Cc1nc(N2CCC3(CCCNC3=O)C2)nc2c1CCCC2 (configuration not stated)	-4.97%
CCOc1ccc(CN2CC[C@](C)(O)C(C)(C)C2)cn1	5.88%
CNC(=O)c1ccnc(N2CCCC(COc3cccc(C)c3)C2)c1 (configuration not stated)	7.68%
Cc1nccc(-c2cccc(-c3ccn(CC4CCNC4)n3)c2)n1 (configuration not stated)	10.7%
Cc1ccc(-c2ccnc(N(C)CC3CCCO3)n2)c(C)n1 (configuration not stated)	-2.59%
O=S(=O)(c1c(Cl)nc2sccn12)N1CCC2(CCNCC2)C1	6.11%
Cc1nc(CC(=O)N(C)C2CCCN(CCc3ccccc3)C2)cs1 (configuration not stated)	3.13%
O=C(O)[C@@H]1CN(Cc2nc3ncccn3n2)C[C@H]1c1cccc(F)c1	-10.6%
CCOc1cc(CN2CCCC2)ccc1Oc1cccc(C#N)n1	-1.83%
COCCc1noc(CN(C)c2nc(C)cc(C)n2)n1	0.801%
CC(C)=CCC1(C(=O)O)CCCN(c2ccnc(C)n2)C1 (configuration not stated)	-0.842%
CCN(CC)S(=O)(=O)N1CCC(c2nccn2Cc2ccccn2)CC1	0.136%
Cc1cnn(C2CCCN(C(=O)c3ccc(-n4cnnn4)cc3)C2)c1 (configuration not stated)	-4.57%
CC(c1nc(C2CC2)no1)N1CCN(CCOCC(F)(F)F)CC1 (configuration not stated)	-8.6%
COCCNC(=O)C1(c2ccccc2C)CCOCC1	-9.04%
Cc1cc(C)cc(C2(C(=O)NC(C)Cn3ccnc3)CC2)c1 (configuration not stated)	-8.26%
Cc1cnc(NC(=O)c2ccc(-n3ncc(C#N)c3N)cc2)s1	5.88%

SMILES	cytotoxicity at 10 µM
COCC1c2c(cnn2CC2CC2)CCN1Cc1cc(C)on1 (configuration not stated)	5.5%
c1cncc(OC[C@@]23CCC[C@@H]2CN(CC2CCOCC2)C3)c1	7.66%
O=C1NCCN(CC2CC2)C12CCN(Cc1ccccc1)CC2	-78.7%
Fc1cnc(N2CCn3cc(CNc4ccccn4)nc3C2)nc1	-0.665%
O=C(NC1CC1)[C@@H]1C[C@@H]2CCN(Cc3ccccc3)C[C@@H]2O1	-65.8%
CC(C)NC1CCc2c(ccc(=O)n2CC2CC2)C1 (configuration not stated)	-76.5%
CCc1cnc(N2CCC3(CC2)CN(c2cccnc2)C(=O)CO3)nc1	7.18%
COCc1n[nH]c2c1CN(Cc1ccccn1)C2	-102%
COc1ccc(CN2CC[C@H](O)[C@@H]2Cc2cnn(C)c2)cc1	-81.7%
Cc1nc(C)n(CC2CN(Cc3cccs3)Cc3nccn3C2)n1 (configuration not stated)	-133%
Cn1nc(COCC2CC2)c2c1CCN(Cc1cccs1)C2	-101%
O=C(O)c1cc2c(nc1-c1ccoc1)CCN(CC1CCOC1)CC2 (configuration not stated)	-81.9%
COCCN1CCOCC12CCN(C(=O)c1ccncc1)CC2	-71.9%
O=C(Nc1cccnc1)[C@H]1CN(Cc2ccccn2)C[C@H]2OCC[C@@H]12	-107%
FC1(F)CCN(Cc2ccccn2)CC12CCN(c1ncccn1)C2 (configuration not stated)	-95.8%
Cc1nc(C2(O)CCCNCC2)sc1CCOc1ccc(F)cc1 (configuration not stated)	-15.8%
Cn1cc(-c2cnc(N3CCOCC3)nc2)cc1C(=O)NCCC#N	-83.9%
Cc1ccc(CN2CCC3(CC2)CC(N2CCN(C)CC2)CO3)s1 (configuration not stated)	-94.6%
CC(=O)Nc1c(C)noc1C=Cc1ccc(S(=O)(=O)NC2CC2)cc1	0.54%
